Experimental data taken from ChEMBL document CHEMBL4038268, “Methylpyrrole inhibitors of BET bromodomains” (Bioorg Med Chem Lett, 2017).

What was measured:
Protein polybromo-1 = Protein polybromo-1 (Homo sapiens, UniProt Q86U86); assay: Inhibition of human PBRM1 bromodomain 2 (S178 to E291 residues) expressed in bacterial expression system by BROMOscan assay
[1] = molecular target: Bromodomain-containing protein 3 (Homo sapiens, UniProt Q15059); assay: Binding affinity to BRD3 BD1-BD2 (P24 to P416 residues) (unknown origin) after 1 hr by Alexa-647-conjugated probe based TR-FRET assay
[2] = molecular target: T1, E3 ubiquitin-protein ligase TRIM33 (Homo sapiens, UniProt Q9UPN9); assay: Inhibition of human TRIM33-phd-bromo (D882 to A1087 residues) expressed in bacterial expression system by BROMOscan assay
T1 sequence (Q9UPN9 whole entry): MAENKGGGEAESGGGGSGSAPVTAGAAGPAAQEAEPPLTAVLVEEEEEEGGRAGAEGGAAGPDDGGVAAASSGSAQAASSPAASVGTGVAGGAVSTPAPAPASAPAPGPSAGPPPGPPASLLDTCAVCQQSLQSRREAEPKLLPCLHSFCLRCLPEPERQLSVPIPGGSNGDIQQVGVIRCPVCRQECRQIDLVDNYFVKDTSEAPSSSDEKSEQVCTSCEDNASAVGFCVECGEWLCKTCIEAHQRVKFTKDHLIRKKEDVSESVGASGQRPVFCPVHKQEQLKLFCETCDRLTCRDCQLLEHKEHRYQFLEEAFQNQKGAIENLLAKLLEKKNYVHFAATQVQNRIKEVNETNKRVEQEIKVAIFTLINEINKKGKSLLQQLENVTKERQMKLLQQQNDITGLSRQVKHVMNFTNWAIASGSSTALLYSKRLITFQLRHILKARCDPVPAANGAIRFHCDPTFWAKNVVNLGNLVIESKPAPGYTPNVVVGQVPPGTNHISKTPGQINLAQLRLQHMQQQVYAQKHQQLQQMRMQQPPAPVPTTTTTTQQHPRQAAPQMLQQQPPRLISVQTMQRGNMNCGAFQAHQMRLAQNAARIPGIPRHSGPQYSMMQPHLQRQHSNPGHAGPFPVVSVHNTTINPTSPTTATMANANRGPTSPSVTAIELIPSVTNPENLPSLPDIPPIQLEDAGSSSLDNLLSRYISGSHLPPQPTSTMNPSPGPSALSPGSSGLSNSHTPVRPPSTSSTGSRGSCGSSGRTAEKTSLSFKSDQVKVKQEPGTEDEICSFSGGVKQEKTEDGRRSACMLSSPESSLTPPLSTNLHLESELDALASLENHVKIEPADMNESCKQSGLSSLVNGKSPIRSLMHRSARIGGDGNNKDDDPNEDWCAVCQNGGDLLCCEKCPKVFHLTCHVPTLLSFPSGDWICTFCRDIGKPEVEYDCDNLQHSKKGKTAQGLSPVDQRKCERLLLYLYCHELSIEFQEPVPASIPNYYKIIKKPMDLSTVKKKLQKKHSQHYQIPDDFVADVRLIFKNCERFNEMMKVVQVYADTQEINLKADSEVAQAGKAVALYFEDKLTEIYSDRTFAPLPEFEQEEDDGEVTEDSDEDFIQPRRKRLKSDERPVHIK

[3] = molecular target: Bromodomain-containing protein 4 (Homo sapiens, UniProt O60885); assay: Inhibition of BRD4 (unknown origin) expressed in human H1299 cells co-expressing HPV16-LCR/E2 after 24 hrs by Bright Glo-luciferase reporter gene assay; type: cell-based
Method in brief: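 Target-engagement reporter in an H1299-derived line carrying a stably integrated E2 expression cassette and an HPV-LCR-driven luciferase reporter. The read-out is BRD4-dependent E2-mediated transcriptional repression. EC50 is the mean of two measurements.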

MX1 = assay: Antiproliferative activity against human MX1 cells incubated over 72 hrs by Cell Titre Glo luminescence assay; type: functional, cell-based; details: MX1, 72 h
Method in brief: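 Triple-negative breast cancer line MX-1 grown 3 days with compound. Proliferation read with the CellTiter-Glo kit. EC50 is the mean of two measurements.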

Mus musculus = assay: Unbound AUC in mouse at 10 mg/kg, po; type: ADME, organism-based; details: in vivo
[4] = molecular target: Bromodomain-containing protein 2 (Homo sapiens, UniProt P25440); assay: Binding affinity to BRD2 BD1-BD2 (G73 to A560 residues) (unknown origin) after 1 hr by Alexa-647-conjugated probe based TR-FRET assay
Plasma = assay: Unbound clearance in mouse plasma at 3 mg/kg, iv; type: ADME, organism-based; details: in vivo
Peregrin (Homo sapiens) = molecular target: T2, Peregrin (Homo sapiens) (UniProt P55201); assay: Inhibition of human BRPF1 (E627 to G740 residues) expressed in bacterial expression system at 1 uM by BROMOscan assay
T2 sequence (whole entry): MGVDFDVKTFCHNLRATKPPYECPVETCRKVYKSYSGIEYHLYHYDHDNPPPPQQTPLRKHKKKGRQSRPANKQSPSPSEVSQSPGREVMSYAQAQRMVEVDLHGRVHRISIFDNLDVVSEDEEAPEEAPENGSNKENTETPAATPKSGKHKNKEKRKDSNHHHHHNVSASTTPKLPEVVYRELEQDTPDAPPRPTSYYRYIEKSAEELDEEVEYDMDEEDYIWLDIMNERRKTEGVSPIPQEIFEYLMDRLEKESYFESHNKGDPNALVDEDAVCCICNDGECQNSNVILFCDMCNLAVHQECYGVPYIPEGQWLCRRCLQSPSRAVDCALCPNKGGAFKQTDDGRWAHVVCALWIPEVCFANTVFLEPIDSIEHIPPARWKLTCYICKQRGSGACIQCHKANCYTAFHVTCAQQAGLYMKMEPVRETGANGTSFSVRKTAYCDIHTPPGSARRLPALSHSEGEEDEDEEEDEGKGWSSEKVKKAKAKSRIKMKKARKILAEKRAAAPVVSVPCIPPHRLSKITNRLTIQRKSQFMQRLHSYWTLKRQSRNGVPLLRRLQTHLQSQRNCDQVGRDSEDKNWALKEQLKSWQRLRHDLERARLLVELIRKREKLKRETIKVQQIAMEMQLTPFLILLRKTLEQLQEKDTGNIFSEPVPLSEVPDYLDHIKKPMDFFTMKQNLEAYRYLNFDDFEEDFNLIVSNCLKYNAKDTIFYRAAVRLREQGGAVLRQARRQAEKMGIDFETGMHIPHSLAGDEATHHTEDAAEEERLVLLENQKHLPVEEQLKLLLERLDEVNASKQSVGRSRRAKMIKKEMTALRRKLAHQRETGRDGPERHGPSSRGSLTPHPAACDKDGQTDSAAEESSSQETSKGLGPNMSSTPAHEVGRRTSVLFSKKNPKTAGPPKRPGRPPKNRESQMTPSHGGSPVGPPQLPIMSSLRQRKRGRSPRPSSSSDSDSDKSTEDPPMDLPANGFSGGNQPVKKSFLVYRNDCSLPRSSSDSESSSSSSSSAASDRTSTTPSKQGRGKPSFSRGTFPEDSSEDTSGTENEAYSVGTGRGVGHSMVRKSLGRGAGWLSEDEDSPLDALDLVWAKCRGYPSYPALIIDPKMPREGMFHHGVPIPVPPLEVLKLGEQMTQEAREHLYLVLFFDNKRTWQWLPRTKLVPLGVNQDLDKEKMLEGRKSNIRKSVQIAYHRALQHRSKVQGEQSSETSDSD

Protein polybromo-1, sequence (Q86U86 whole entry, the tested form may be a part): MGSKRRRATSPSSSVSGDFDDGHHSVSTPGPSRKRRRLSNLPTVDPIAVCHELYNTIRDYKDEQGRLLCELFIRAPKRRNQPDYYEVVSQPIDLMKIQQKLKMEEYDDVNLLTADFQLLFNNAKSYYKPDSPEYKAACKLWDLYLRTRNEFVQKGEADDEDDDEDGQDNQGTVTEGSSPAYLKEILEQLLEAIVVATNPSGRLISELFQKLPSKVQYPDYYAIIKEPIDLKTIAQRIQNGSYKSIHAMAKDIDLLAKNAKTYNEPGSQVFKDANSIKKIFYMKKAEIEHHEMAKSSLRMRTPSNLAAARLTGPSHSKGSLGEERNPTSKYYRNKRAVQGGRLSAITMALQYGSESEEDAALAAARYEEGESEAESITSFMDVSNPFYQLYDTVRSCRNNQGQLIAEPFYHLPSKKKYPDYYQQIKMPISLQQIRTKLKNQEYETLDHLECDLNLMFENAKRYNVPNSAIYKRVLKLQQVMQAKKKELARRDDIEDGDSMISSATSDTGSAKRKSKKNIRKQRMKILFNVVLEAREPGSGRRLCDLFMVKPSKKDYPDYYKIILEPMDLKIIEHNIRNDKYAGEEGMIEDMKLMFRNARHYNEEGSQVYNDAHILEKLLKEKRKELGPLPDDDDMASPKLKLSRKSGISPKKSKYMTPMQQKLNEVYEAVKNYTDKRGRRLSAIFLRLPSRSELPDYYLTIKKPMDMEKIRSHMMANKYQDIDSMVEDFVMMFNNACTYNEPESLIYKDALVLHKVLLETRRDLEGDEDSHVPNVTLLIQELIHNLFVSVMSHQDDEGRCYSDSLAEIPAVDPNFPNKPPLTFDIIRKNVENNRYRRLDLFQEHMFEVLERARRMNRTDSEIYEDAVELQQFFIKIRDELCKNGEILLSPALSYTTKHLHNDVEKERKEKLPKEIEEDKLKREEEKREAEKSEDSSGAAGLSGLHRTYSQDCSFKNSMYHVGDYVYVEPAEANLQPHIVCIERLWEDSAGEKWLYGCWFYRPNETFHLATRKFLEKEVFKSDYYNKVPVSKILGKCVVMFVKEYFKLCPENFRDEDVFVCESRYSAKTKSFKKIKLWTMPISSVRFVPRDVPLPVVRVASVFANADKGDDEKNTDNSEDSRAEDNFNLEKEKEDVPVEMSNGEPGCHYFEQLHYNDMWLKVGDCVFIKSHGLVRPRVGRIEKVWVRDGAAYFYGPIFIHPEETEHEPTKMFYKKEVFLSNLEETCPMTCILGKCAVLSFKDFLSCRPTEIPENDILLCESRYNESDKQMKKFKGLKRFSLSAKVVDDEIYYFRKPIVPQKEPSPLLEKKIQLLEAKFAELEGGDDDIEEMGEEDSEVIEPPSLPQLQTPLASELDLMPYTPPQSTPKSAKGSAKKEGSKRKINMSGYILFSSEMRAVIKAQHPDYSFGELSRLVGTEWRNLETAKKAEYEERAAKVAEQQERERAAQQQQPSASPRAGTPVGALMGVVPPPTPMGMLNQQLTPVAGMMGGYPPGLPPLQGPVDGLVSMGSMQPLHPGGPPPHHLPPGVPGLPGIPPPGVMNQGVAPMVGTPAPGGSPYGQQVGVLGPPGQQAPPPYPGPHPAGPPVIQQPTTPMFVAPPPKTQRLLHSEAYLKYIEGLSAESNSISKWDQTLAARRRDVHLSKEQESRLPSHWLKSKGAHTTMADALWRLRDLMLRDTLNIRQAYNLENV
Bromodomain-containing protein 3, sequence (Q15059 whole entry, the tested form may be a part): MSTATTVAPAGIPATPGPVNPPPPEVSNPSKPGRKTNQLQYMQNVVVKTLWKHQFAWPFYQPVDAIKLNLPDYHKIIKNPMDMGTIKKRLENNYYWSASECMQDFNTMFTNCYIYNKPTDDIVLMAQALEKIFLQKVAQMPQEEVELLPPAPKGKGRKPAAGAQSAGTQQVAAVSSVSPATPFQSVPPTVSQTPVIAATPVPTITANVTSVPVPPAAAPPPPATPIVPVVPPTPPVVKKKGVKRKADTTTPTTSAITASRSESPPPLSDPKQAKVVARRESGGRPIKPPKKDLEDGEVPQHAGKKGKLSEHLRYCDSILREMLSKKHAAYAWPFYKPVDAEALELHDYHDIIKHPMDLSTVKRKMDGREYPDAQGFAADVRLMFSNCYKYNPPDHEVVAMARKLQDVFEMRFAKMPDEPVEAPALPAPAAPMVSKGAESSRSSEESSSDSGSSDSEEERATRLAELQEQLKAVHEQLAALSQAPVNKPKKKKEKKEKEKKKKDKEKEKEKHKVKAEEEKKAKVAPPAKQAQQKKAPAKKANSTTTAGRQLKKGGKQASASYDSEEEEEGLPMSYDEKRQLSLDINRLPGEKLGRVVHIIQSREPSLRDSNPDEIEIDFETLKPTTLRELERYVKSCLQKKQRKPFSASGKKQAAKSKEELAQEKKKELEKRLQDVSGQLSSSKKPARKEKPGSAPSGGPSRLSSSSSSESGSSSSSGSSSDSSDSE
Bromodomain-containing protein 2, sequence (P25440 whole entry, the tested form may be a part): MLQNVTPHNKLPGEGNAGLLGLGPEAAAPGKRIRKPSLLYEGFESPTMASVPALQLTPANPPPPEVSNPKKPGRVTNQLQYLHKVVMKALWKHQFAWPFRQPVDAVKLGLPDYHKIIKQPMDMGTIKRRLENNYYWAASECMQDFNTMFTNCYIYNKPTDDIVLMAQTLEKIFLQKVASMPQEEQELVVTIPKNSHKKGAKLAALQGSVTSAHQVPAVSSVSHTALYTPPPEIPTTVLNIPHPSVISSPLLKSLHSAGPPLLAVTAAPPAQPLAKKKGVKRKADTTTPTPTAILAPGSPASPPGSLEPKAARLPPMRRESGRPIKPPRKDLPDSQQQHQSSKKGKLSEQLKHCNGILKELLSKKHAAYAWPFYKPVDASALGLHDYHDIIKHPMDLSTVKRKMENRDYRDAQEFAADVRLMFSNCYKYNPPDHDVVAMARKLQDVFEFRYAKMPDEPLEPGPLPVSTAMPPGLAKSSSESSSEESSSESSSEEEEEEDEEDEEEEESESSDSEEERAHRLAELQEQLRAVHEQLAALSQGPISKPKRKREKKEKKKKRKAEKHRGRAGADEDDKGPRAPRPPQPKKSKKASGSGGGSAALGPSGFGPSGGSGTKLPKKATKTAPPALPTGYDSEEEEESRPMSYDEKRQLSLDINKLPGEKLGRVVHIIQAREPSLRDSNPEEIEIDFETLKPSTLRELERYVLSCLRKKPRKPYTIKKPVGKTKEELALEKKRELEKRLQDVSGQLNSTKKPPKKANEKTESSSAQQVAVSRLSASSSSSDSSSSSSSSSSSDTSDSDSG

| IC50 (Protein polybromo-1) | Ki [1] | IC50 [2] | EC50 [3] | fAUC (Mus musculus) | Ki [4] | CL free (Plasma) | inhibition (Peregrin (Homo sapiens)) | SMILES | EC50 (MX1) |
| --- | --- | --- | --- | --- | --- | --- | --- | --- | --- |
| > 10000 nM | 110 nM | > 10000 nM | 290 nM | 0.53 µM·h | 27 nM | 233 mL/min/kg | 98.6% | Cc1[nH]c(-c2cc(S(C)(=O)=O)ccc2Oc2ccc(F)cc2F)c2c1C(=O)NCC2 | 900 nM |
| > 10000 nM | 290 nM | > 10000 nM | 150 nM | 0.86 µM·h | 160 nM | 267 mL/min/kg | 83% | Cn1cc(-c2cc(S(C)(=O)=O)ccc2Oc2ccc(F)cc2F)c2cc[nH]c(=O)c21 | 110 nM |

| SMILES | IC50 (Protein polybromo-1) | Ki [1] | IC50 [2] | EC50 [3] | fAUC (Mus musculus) | Ki [4] | CL free (Plasma) | inhibition (Peregrin (Homo sapiens)) | EC50 (MX1) |
| --- | --- | --- | --- | --- | --- | --- | --- | --- | --- |
| Cc1[nH]c(-c2cc(NS(C)(=O)=O)ccc2Oc2ccccc2)c2c1C(=O)CCC2 | > 10000 nM | 35 nM | > 10000 nM | 51 nM | 0.09 µM·h | 14 nM | 1400 mL/min/kg | 100% | 160 nM |
